Only some compounds are listed: those with a hit (about 1.8% of all), similar ones and a draw of the others.
STAT1 inh: STAT1 signaling inhibitors, primary screen, cell-based, HTS, luciferase reporter. 0.35% of 200,000 active. inhibition, % at 5.5 µM. NIH 3T3 STAT1-luciferase reporter, IFN-gamma, luminescence;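 active means inhibition above a set limit, the mean inhibition across all tested compounds plus 3 SD, cut at about 34% in these data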;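 further: 0% = IFN-gamma with DMSO and 100% = IFN-gamma with 300 µM nifuroxazide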
PPC-1+TRAIL kill: compounds killing PPC-1 cancer cells with TRAIL present, primary screen, TRAIL potentiator project, ATPLite luminescence, uHTS. PPC-1 cells + TRAIL, ATPLite viability luminescence. cell killing (% activity), % at 4 µM or 5 µM. 0.41% of 220,000 active. AID 1443, 2008;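 active means cell killing above 50% in the first pass at 4 µM, then a duplicate retest at 5 µM averaging 50% or more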;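 further: plate controls were cells with TRAIL plus DMSO for no effect and medium-only wells lacking cells for full effect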
TRAIL sens C8: viability loss with TRAIL in NB7+C8 cells, primary screen, TRAIL sensitizer project, cell-based, ATPlite luminescence | inhibition (viability loss, TRAIL sensitization), % at 10 µM | 1% of 360,000 active;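 active means compounds causing at least 50% loss of cell viability in the single-dose screen, relative to plate controls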
STAT3 act-1: IL-6 driven STAT3 reporter potentiators, primary screen, U3A cells, luciferase, luminescence, MLSCN library; AID 871, 2007; IL-6 STAT3-luciferase reporter; 100% = signal with IL-6 EC80 alone; 0.91% of 190,000 active; activation (% of control), % at 5.6 µM;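 active means activation above the screen-wide mean of compound activation plus 3 SD, cut at about 130% in these data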;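 further: 0% = background luminescence of wells with medium and substrate only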
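Material: human STAT1-deficient U3A cells with stable STAT3-luciferase reporter / Probe or stimulus: IL-6 stimulus at 33 ng/mL final / Schedule: 1 h compound pre-exposure, 6 h IL-6 stimulation, 37 °C / Technique: luminescence / Read-out basis: percent of IL-6-only median luminescence / Control set: IL-6-only high control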
STAT3 blocker: IL-6 driven STAT3 reporter inhibitors, primary screen, U3A cells, luciferase, luminescence, MLSCN library. IL-6 STAT3-luciferase reporter; host cell line lacks STAT1. 0.89% of 190,000 active. inhibition, % at 5.5 µM;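 active means inhibition above the mean inhibition across all screened compounds plus 3 SD, cut at about 44% in these data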;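 further: 0% = DMSO only wells and 100% = 100 µM nifuroxazide control wells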
STAT3 act-2: STAT3 reporter potentiators, retest of hits, confirmation, U3A cells, luciferase, luminescence. shares compounds with STAT3 act-1. IL-6 potentiation; U3A cells lack STAT1; 100 means same as IL-6 alone. potentiation (% of control), % at 5.7 µM. 64% of 1,200 active. AID 1267, 2008;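 active means percent activation of the STAT3 luciferase reporter above a set limit taken from the earlier primary screen, cut at about 130% in these data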;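 further: 0% = background signal of medium plus substrate and 100% = median of IL-6 with DMSO wells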
NFkB act 2: NF-kB reporter activators in human cells, counter-screen for STAT3 activator project. shares compounds with STAT3 act-1. NF-kappaB reporter activation. activation (% of control), % at 5.7 µM. 11% of 1,200 active. AID 1309, 2008; in the data active means activation above about 120%;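 further: reporter induced by TNF-alpha stimulation; 100% = median of stimulated DMSO wells and 0% = no signal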
STAT1 act: STAT1 reporter activators, IFN-gamma induced, counter-screen for STAT3 activator project, cell-based, NIH 3T3, luciferase luminescence | shares compounds with STAT3 act-1 | NIH 3T3 STAT1-luciferase reporter | activation (% of control), % at 5.7 µM | 13% of 1,200 active;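 active means activation above the solvent-only control well mean plus 3 SD, set per screening run, cut at about 120% in these data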;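 further: 100% = IFN-gamma with DMSO median signal so 100% means no change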
An asterisk follows results filed as active; / = no result shown.

SMILES	STAT1 inh	PPC-1+TRAIL kill	TRAIL sens C8	STAT3 act-1	STAT3 blocker	STAT3 act-2	NFkB act 2	STAT1 act
CCN(CC)CCCC(C)NC(=O)c1cccc(S(=O)(=O)N2CCc3ccccc32)c1 (stereo not given)	0	15	5	140*	-43	148*	102	100
C/C(=C\C(=S)Nc1ccccc1)Nc1cccc2ccccc12	-14	18	1	155*	-58	142*	109	119
Cc1ccc(NC(=O)CN(C)CC(=O)Nc2ccccc2C(=O)Nc2ccccc2)cc1	11	6	-23	147*	-49	123	103	104
COc1ccc(NC(=O)N(C)C[C@H]2Oc3ccc(NS(=O)(=O)c4c(C)noc4C)cc3C(=O)N([C@H](C)CO)C[C@@H]2C)cc1	/	/	-5	/	/	/	/	/
Cc1cccc(NC(=O)CNC(=O)CSc2ncccn2)c1C	/	/	11	/	/	/	/	/
CCOC(=O)c1[nH]c2ccccc2c1NC(=O)CC	9	11	-4	194*	-110	148*	108	96
O=C(NCCOc1ccccc1)c1ccccc1NC(=O)C1CCCO1 (stereo not given)	-9	1	3	140*	-40	138*	120	131*
O/C(=C\c1nc2ccccc2[nH]1)c1cccs1	/	/	11	/	/	/	/	/
NC(=S)N/N=C/c1ccc(-c2ccc(Cl)c(Cl)c2)o1	-2	23	-4	191*	-103	145*	109	111
Cc1nn(-c2ccc(Cl)cc2)c2sc(C(=O)N3CCN(C(=O)c4ccco4)CC3)cc12	/	12	/	/	/	/	/	/
Nc1cc2c(cc1O)CCCC2	-7	14	2	137*	-35	183*	118	147*
COc1ccc(S(=O)(=O)Nc2c(C(=O)O)[nH]c3ccccc23)cc1OC	-1	18	-8	141*	-42	165*	110	100
Cc1cccc(NC(=O)c2nc[nH]c2C(=O)N2CCN(c3ccccc3)CC2)c1	/	/	4	/	/	/	/	/
COc1ccc(C)cc1N(C(=O)COc1ccccc1)c1nc2ccccc2s1	10	2	9	137*	-43	145*	101	101
CC(C)C(NS(=O)(=O)c1cccs1)C(=O)NCc1ccccc1 (stereo not given)	/	/	-16	/	/	/	/	/
O=S(=O)(Nc1ccc2cn[nH]c2c1)c1ccc(Cl)s1	0	1	26	138*	-49	122	97	95
Cc1cc([N+](=O)[O-])nn1Cc1noc(C(=O)NCCCn2ccnc2)n1	/	/	-5	/	/	/	/	/
Cc1ccc(CN(C)C(=O)COC(=O)CSc2ccc(C(N)=O)cc2[N+](=O)[O-])cc1	/	/	-6	/	/	/	/	/
O=[N+]([O-])c1cncn1CCN1CCOCC1	/	/	-3	/	/	/	/	/
Cc1ccc(NC(=O)Cc2ccc(Cl)cc2)cc1S(=O)(=O)N1CCCCCC1	/	/	1	/	/	/	/	/
CC(=O)c1cccc(OCC(O)CNCCOc2ccc(C)cc2)c1 (stereo not given)	/	/	-12	/	/	/	/	/
Nc1ccc2nc(-c3ccc(N)c(Cl)c3)[nH]c2c1	-49	40	31	72	35	/	/	/
COC(=O)/C(C#N)=C/c1c[nH]c2ccccc12	-22	/	-1	147*	-35	193*	129*	160*
CCCc1nc2ccc(Cl)cn2c1Cc1ccccc1	/	/	-5	/	/	/	/	/
Cc1ccc2cccnc2c1NC(=S)NC(=O)c1ccccc1	13	10	-7	153*	-58	152*	99	92
SMILES	STAT1 inh	PPC-1+TRAIL kill	TRAIL sens C8	STAT3 act-1	STAT3 blocker	STAT3 act-2	NFkB act 2	STAT1 act
O=C(CSc1nc2ccccc2c(=O)n1-c1ccccc1)NCc1ccco1	2	18	1	99	9	/	/	/
COc1ccc(CSC2=NCCN2)cc1Br	/	/	-1	/	/	/	/	/
O=C(Nc1nc2ccccc2s1)c1ccc2c(c1)S(=O)(=O)c1ccccc1C2=O	-5	-5	/	140*	-38	132	101	96
Cc1cc(C)n(-c2nc3ccccc3c(=O)n2OCc2ccc(Cl)cc2)n1	12	26	-4	145*	-45	128	102	95
N/C(=N\OC(=O)C12CC3CC(CC(C3)C1)C2)c1cccnc1	-12	5	9	102	2	/	/	/
Cc1ccc(NC(=O)CSc2ccccc2)cc1S(=O)(=O)N1CCCCC1	/	/	16	/	/	/	/	/
Cc1ccc(S(=O)(=O)c2c(C)nn(C(C)(C)C)c2OC(=O)c2cccs2)cc1	-24	7	-11	137*	-43	126	98	105
CCCCOC1NC(=O)NC(=O)C1(F)C(=O)OCC (stereo not given)	/	/	-5	/	/	/	/	/
Nn1cnnc1N/N=C\c1ccc(-c2ccccc2[N+](=O)[O-])o1	-21	5	8	147*	-50	105	104	101
CC1=NN(c2nc(-c3ccc(C)cc3)cs2)C(=O)C1N=Nc1ccc2ccccc2c1 (stereo not given)	1	10	34	150*	-54	142*	102	97
O=C1NC(=O)C(Nc2cccc3ccccc23)S1 (stereo not given)	6	13	-4	141*	-46	129	103	94
C/C(=N\Nc1ccc(Cl)cc1)c1ccncc1	/	/	1	/	/	/	/	/
Cn1nnnc1Sc1ncnc2scc(-c3ccc(Br)cc3)c12	/	/	37	/	/	/	/	/
O=C(COC(=O)c1ccc2c(c1)C(=O)N(Cc1ccncc1)C2=O)Nc1ccccc1[N+](=O)[O-]	12	6	-5	138*	-45	147*	107	96
Cc1c(C(=O)Nc2ccccn2)oc2ccccc12	-28	36	13	154*	-59	218*	142*	173*
O=C(CNS(=O)(=O)c1ccccc1)Nc1cccc([N+](=O)[O-])c1	-1	13	3	104	3	/	/	/
O=C(Nc1ccncc1)c1cc(C2CCCCN2C(=O)CCCc2ccccc2)on1 (stereo not given)	/	/	20	/	/	/	/	/
O=C(c1ccccc1)N1CCN2C(=O)c3ccccc3C12c1ccc(Cl)cc1 (stereo not given)	27	16	-5	418*	-376	283*	112	75
Cc1ccc(-c2cc(C(=O)N3CCN(c4ccccc4O)CC3)c3ccccc3n2)cc1	/	/	48	/	/	/	/	/
CC(C)(C)n1nnnc1C(c1ccccc1)N1CCN(c2ncc(C(F)(F)F)cc2Cl)CC1 (stereo not given)	/	/	8	/	/	/	/	/
C/C(=N\Nc1ccc(Cl)cc1)c1ccccn1	-21	9	3	139*	-50	140*	123*	148*

From PubChem BioAssay
